Test results as given in ChEMBL document CHEMBL1938268, “Synthesis, characterization and in vitro biological evaluation of some novel diarylsulfonylureas as potential cytotoxic and antimicrobial agents” (Bioorg Med Chem Lett, 2012).
In brackets after ≈: the same amount, converted by molar mass.

Tested on: Pseudomonas aeruginosa
Assay: Antibacterial activity against Pseudomonas aeruginosa NCIM 2036 after 24 hrs by agar well diffusion assay
Format: functional
Details: NCIM 2036, 24 h
How it was run: (§1)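 Agar well diffusion per NCCLS; NCIM standard strains. Nutrient agar seeded with 0.1 mL bacterial suspension in sterile 0.85% saline at 10⁵ CFU/mL. Plates in triplicate, 37 0.5 °C, 24 h. MIC taken as lowest concentration giving complete growth inhibition.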

With `COc1ccc(/C=C/C(=O)c2ccccc2NC(=O)NS(=O)(=O)c2ccc(C)cc2)c(OC)c1` as the compound, how does the MIC read?
Its MIC is 32 µg/mL (≈ 66.6 µM).

With `COc1cccc(/C=C/C(=O)c2ccccc2NC(=O)NS(=O)(=O)c2ccc(C)cc2)c1` as the compound, how does the MIC read?
Its MIC is 128 µg/mL (≈ 284 µM).

Which MIC does the source give for `Cc1ccc(S(=O)(=O)NC(=O)Nc2ccccc2C(=O)/C=C/c2ccc[nH]2)cc1` here?
The MIC was 256 µg/mL (≈ 625 µM).

Tested on: Aspergillus niger
Assay: Antifungal activity against Aspergillus niger NCIM 548 after 48 hrs by agar well diffusion assay
Format: functional
Details: NCIM 548, 48 h
How it was run: (§2)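 Fungal spore suspensions in sterile distilled water set to final 10⁶ CFU/mL; 0.1 mL spread on Potato-Dextrose-Agar. NCCLS agar well diffusion with NCIM standard strains: 6 mm wells given 0.1 mL compound diluted in 1% DMSO, final 16 to 512 µg/mL. Triplicate plates held 48 h at 28 0.2 °C. MIC is lowest concentration fully inhibiting growth.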

For `COc1ccc(/C=C/C(=O)c2ccccc2NC(=O)NS(=O)(=O)c2ccc(C)cc2)c(OC)c1`, which MIC is on record?
The MIC was 128 µg/mL (≈ 266 µM).

With `COc1cccc(/C=C/C(=O)c2ccccc2NC(=O)NS(=O)(=O)c2ccc(C)cc2)c1` as the compound, how does the MIC read?
Its MIC is 128 µg/mL (≈ 284 µM).

Which MIC does the source give for `Cc1ccc(S(=O)(=O)NC(=O)Nc2ccccc2C(=O)/C=C/c2ccc[nH]2)cc1` here?
The MIC was 256 µg/mL (≈ 625 µM).

Tested on: not listed separately
Assay: Toxicity against Brine shrimp nauplii after 24 hrs
Format: organism-based
Details: artemia salina, in vivo; read-out: ED50
How it was run: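 Artemia salina nauplii hatched 38 h in sterile brine (sea salt 38 g/L, pH 8.5) under aeration; 10 nauplii per vial exposed to graded compound concentrations in 5 mL final volume, 37 °C, 24 h under incandescent light. Survivors counted; percent lethality versus vehicle-treated controls; ED50 from probit analysis; podophyllotoxin positive control.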

With `COc1ccc(/C=C/C(=O)c2ccccc2NC(=O)NS(=O)(=O)c2ccc(C)cc2)c(OC)c1` as the compound, how does the LC50 at 24 h read?
Its LC50 at 24 h is 16 µg/mL (≈ 33.4 µM).

Which LC50 at 24 h does the source give for `COc1cccc(/C=C/C(=O)c2ccccc2NC(=O)NS(=O)(=O)c2ccc(C)cc2)c1` here?
The LC50 at 24 h was 23.2 µg/mL (≈ 51.4 µM).

For `Cc1ccc(S(=O)(=O)NC(=O)Nc2ccccc2C(=O)/C=C/c2ccc[nH]2)cc1`, which LC50 at 24 h is on record?
The LC50 at 24 h was 32.1 µg/mL (≈ 78.4 µM).

Tested on: Candida albicans
Assay: Antifungal activity against Candida albicans NCIM 3102 after 48 hrs by agar well diffusion assay
Format: functional
Details: NCIM 3102, 48 h
How it was run: as §2

For `COc1ccc(/C=C/C(=O)c2ccccc2NC(=O)NS(=O)(=O)c2ccc(C)cc2)c(OC)c1`, which MIC is on record?
Its MIC is 128 µg/mL (≈ 266 µM).

For `COc1cccc(/C=C/C(=O)c2ccccc2NC(=O)NS(=O)(=O)c2ccc(C)cc2)c1`, which MIC is on record?
Its MIC is 128 µg/mL (≈ 284 µM).

Which MIC does the source give for `Cc1ccc(S(=O)(=O)NC(=O)Nc2ccccc2C(=O)/C=C/c2ccc[nH]2)cc1` here?
Its MIC is 256 µg/mL (≈ 625 µM).

Tested on: Escherichia coli
Assay: Antibacterial activity against Escherichia coli NCIM 2065 after 24 hrs by agar well diffusion assay
Format: functional
Details: NCIM 2065, 24 h
How it was run: as §1

Which MIC does the source give for `COc1ccc(/C=C/C(=O)c2ccccc2NC(=O)NS(=O)(=O)c2ccc(C)cc2)c(OC)c1` here?
The MIC was 32 µg/mL (≈ 66.6 µM).

With `COc1cccc(/C=C/C(=O)c2ccccc2NC(=O)NS(=O)(=O)c2ccc(C)cc2)c1` as the compound, how does the MIC read?
The MIC was 128 µg/mL (≈ 284 µM).

Which MIC does the source give for `Cc1ccc(S(=O)(=O)NC(=O)Nc2ccccc2C(=O)/C=C/c2ccc[nH]2)cc1` here?
Its MIC is 128 µg/mL (≈ 313 µM).

Tested on: Staphylococcus aureus
Assay: Antibacterial activity against Staphylococcus aureus NCIM 2079 after 24 hrs by agar well diffusion assay
Format: functional
Details: NCIM 2079, 24 h
How it was run: as §1

Which MIC does the source give for `COc1ccc(/C=C/C(=O)c2ccccc2NC(=O)NS(=O)(=O)c2ccc(C)cc2)c(OC)c1` here?
The MIC was 32 µg/mL (≈ 66.6 µM).

For `COc1cccc(/C=C/C(=O)c2ccccc2NC(=O)NS(=O)(=O)c2ccc(C)cc2)c1`, which MIC is on record?
The MIC was 128 µg/mL (≈ 284 µM).

Which MIC does the source give for `Cc1ccc(S(=O)(=O)NC(=O)Nc2ccccc2C(=O)/C=C/c2ccc[nH]2)cc1` here?
The MIC was 128 µg/mL (≈ 313 µM).

Tested on: Proteus vulgaris
Assay: Antibacterial activity against Proteus vulgaris NCIM 2813 after 24 hrs by agar well diffusion assay
Format: functional
Details: NCIM 2813, 24 h
How it was run: as §1

With `COc1ccc(/C=C/C(=O)c2ccccc2NC(=O)NS(=O)(=O)c2ccc(C)cc2)c(OC)c1` as the compound, how does the MIC read?
Its MIC is 128 µg/mL (≈ 266 µM).

With `COc1cccc(/C=C/C(=O)c2ccccc2NC(=O)NS(=O)(=O)c2ccc(C)cc2)c1` as the compound, how does the MIC read?
Its MIC is 128 µg/mL (≈ 284 µM).

With `Cc1ccc(S(=O)(=O)NC(=O)Nc2ccccc2C(=O)/C=C/c2ccc[nH]2)cc1` as the compound, how does the MIC read?
Its MIC is 256 µg/mL (≈ 625 µM).

Tested on: Bacillus pumilus
Assay: Antibacterial activity against Bacillus pumilus NCIM 2327 after 24 hrs by agar well diffusion assay
Details: NCIM 2327, 24 h

For `COc1ccc(/C=C/C(=O)c2ccccc2NC(=O)NS(=O)(=O)c2ccc(C)cc2)c(OC)c1`, which MIC is on record?
The MIC was 32 µg/mL (≈ 66.6 µM).

Which MIC does the source give for `COc1cccc(/C=C/C(=O)c2ccccc2NC(=O)NS(=O)(=O)c2ccc(C)cc2)c1` here?
Its MIC is 128 µg/mL (≈ 284 µM).

Which MIC does the source give for `Cc1ccc(S(=O)(=O)NC(=O)Nc2ccccc2C(=O)/C=C/c2ccc[nH]2)cc1` here?
Its MIC is 128 µg/mL (≈ 313 µM).

Tested on: Micrococcus luteus
Assay: Antibacterial activity against Micrococcus luteus NCIM 2155 after 24 hrs by agar well diffusion assay
Format: functional
Details: NCIM 2155, 24 h
How it was run: as §1

For `COc1ccc(/C=C/C(=O)c2ccccc2NC(=O)NS(=O)(=O)c2ccc(C)cc2)c(OC)c1`, which MIC is on record?
The MIC was 128 µg/mL (≈ 266 µM).

Which MIC does the source give for `COc1cccc(/C=C/C(=O)c2ccccc2NC(=O)NS(=O)(=O)c2ccc(C)cc2)c1` here?
The MIC was 128 µg/mL (≈ 284 µM).

For `Cc1ccc(S(=O)(=O)NC(=O)Nc2ccccc2C(=O)/C=C/c2ccc[nH]2)cc1`, which MIC is on record?
The MIC was 256 µg/mL (≈ 625 µM).

Tested on: Aspergillus oryzae
Assay: Antifungal activity against Aspergillus oryzae NCIM 643 after 48 hrs by agar well diffusion assay
Format: functional
Details: NCIM 643, 48 h
How it was run: as §2

With `COc1ccc(/C=C/C(=O)c2ccccc2NC(=O)NS(=O)(=O)c2ccc(C)cc2)c(OC)c1` as the compound, how does the MIC read?
The MIC was 128 µg/mL (≈ 266 µM).

For `COc1cccc(/C=C/C(=O)c2ccccc2NC(=O)NS(=O)(=O)c2ccc(C)cc2)c1`, which MIC is on record?
Its MIC is 128 µg/mL (≈ 284 µM).

Which MIC does the source give for `Cc1ccc(S(=O)(=O)NC(=O)Nc2ccccc2C(=O)/C=C/c2ccc[nH]2)cc1` here?
Its MIC is 256 µg/mL (≈ 625 µM).

Tested on: Klebsiella pneumoniae
Assay: Antibacterial activity against Klebsiella pneumoniae NCIM 5082 after 24 hrs by agar well diffusion assay
Format: functional
Details: NCIM 5082, 24 h
How it was run: as §1

For `COc1ccc(/C=C/C(=O)c2ccccc2NC(=O)NS(=O)(=O)c2ccc(C)cc2)c(OC)c1`, which MIC is on record?
Its MIC is 128 µg/mL (≈ 266 µM).

For `COc1cccc(/C=C/C(=O)c2ccccc2NC(=O)NS(=O)(=O)c2ccc(C)cc2)c1`, which MIC is on record?
Its MIC is 128 µg/mL (≈ 284 µM).

For `Cc1ccc(S(=O)(=O)NC(=O)Nc2ccccc2C(=O)/C=C/c2ccc[nH]2)cc1`, which MIC is on record?
Its MIC is 256 µg/mL (≈ 625 µM).

Tested on: Bacillus subtilis
Assay: Antibacterial activity against Bacillus subtilis NCIM 2063 after 24 hrs by agar well diffusion assay
Format: functional
Details: NCIM 2063, 24 h
How it was run: as §1

For `COc1ccc(/C=C/C(=O)c2ccccc2NC(=O)NS(=O)(=O)c2ccc(C)cc2)c(OC)c1`, which MIC is on record?
Its MIC is 32 µg/mL (≈ 66.6 µM).

For `COc1cccc(/C=C/C(=O)c2ccccc2NC(=O)NS(=O)(=O)c2ccc(C)cc2)c1`, which MIC is on record?
Its MIC is 128 µg/mL (≈ 284 µM).

Which MIC does the source give for `Cc1ccc(S(=O)(=O)NC(=O)Nc2ccccc2C(=O)/C=C/c2ccc[nH]2)cc1` here?
The MIC was 256 µg/mL (≈ 625 µM).

Tested on: Penicillium chrysogenum
Assay: Antifungal activity against Penicillium chrysogenum NCIM 738 after 48 hrs by agar well diffusion assay
Format: functional
Details: NCIM 738, 48 h
How it was run: as §2

Which MIC does the source give for `COc1ccc(/C=C/C(=O)c2ccccc2NC(=O)NS(=O)(=O)c2ccc(C)cc2)c(OC)c1` here?
Its MIC is 128 µg/mL (≈ 266 µM).

Which MIC does the source give for `COc1cccc(/C=C/C(=O)c2ccccc2NC(=O)NS(=O)(=O)c2ccc(C)cc2)c1` here?
The MIC was 128 µg/mL (≈ 284 µM).

Which MIC does the source give for `Cc1ccc(S(=O)(=O)NC(=O)Nc2ccccc2C(=O)/C=C/c2ccc[nH]2)cc1` here?
The MIC was 256 µg/mL (≈ 625 µM).
